Results: ChEMBL document CHEMBL4321861, “An Underlying Mechanism of Dual Wnt Inhibition and AMPK Activation: Mitochondrial Uncouplers Masquerading as Wnt Inhibitors” (J Med Chem, 2019)
Activity calls are given as the source filed them. The calls are words filed in the database; no cut-off is given here.

Key:
[1] = tested on: HEK293; assay: Inhibition of LiCl-activated Wnt signaling in HEK293 cells at 3 uM by TOPFlash reporter gene assay; assay type: cell-based; conditions: Homo sapiens
In short: (§1)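 Stable HEK293T Super 8xTOPFlash reporter line (pGL4.83 backbone, puromycin-selected), stimulated with 25 mM LiCl to stabilize β-catenin. Treated with compound in DMSO or DMSO. Luciferase read in 96- or 24-well format. AMPK inhibitor compound C used at 5 μM where applied. At least three independent repeats.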

[2] = molecular target: T1, AMP-activated protein kinase, AMPK (Homo sapiens) (UniProt P54646+O43741+P54619+Q9UGJ0+Q9Y478+Q13131+Q9UGI9); assay: Activation of AMPK (unknown origin) assessed as increase in AMPK phosphorylation at T172 residue at 3 uM by Western blot analysis; assay type: protein-complex assay
In short: (§2)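 Cells lysed in 50 mM HEPES, 100 mM NaCl, 2 mM EDTA, 1% glycerol, 50 mM NaF, 1 mM Na3VO4, 1% Triton X-100 with protease inhibitors. Western blot probed for total and phospho-AMPK and total and phospho-ACC, with actin loading control. Compounds given in DMSO. At least three independent repeats.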

[3] = molecular target: T1, AMP-activated protein kinase, AMPK (Homo sapiens); assay: Activation of AMPK (unknown origin) assessed as […] phosphorylation at S79 residue at 3 uM by Western blot analysis; assay type: protein-complex assay; in short: as §2
[4] = tested on: Liver; assay: Uncoupling of mitochondrial oxidative phosphorylation in mouse liver mitochondria assessed as increase in oxygen consumption rate at 1 to 5 uM in presence of oligomycin A by seahorse XFe96 analyser based assay
In short: (§3)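 Mouse liver mitochondria isolated by differential centrifugation in mannitol/sucrose/HEPES/EGTA buffer, pH 7.2. Loaded at 6 μg/well in KCl/HEPES/MgCl2/KH2PO4 respiration buffer, pH 7.2, at 37 °C. OCR measured on XFe96.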

[5] = tested on: DLD-1; assay: Inhibition of mitochondrial oxidative phosphorylation in human DLD1 cells assessed as reduction in oxygen consumption rate by seahorse XFe96 analyser based assay; conditions: Mitochondria
In short: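 DLD-1 cells, ~3×10^4 per well, seeded a day ahead; medium switched to Seahorse XF modified medium with 25 mM glucose and 1 mM pyruvate. Mitochondrial stress test: 1 μM oligomycin A, test compound in DMSO in place of FCCP, then 1.0 μM rotenone plus 1.0 μM antimycin A. OCR recorded; ATP production rate by real-time ATP rate assay.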

[6] = tested on: Liver; assay: Uncoupling of mitochondrial oxidative phosphorylation in mouse liver mitochondria assessed as increase in oxygen consumption rate in presence of oligomycin A by seahorse XFe96 analyser based assay; in short: as §3
[7] = tested on: HEK293; assay: Inhibition of LiCl-activated Wnt signaling in HEK293 cells at 0.5 uM by TOPFlash reporter gene assay; assay type: cell-based; conditions: Homo sapiens; in short: as §1
[8] = tested on: HEK293; assay: Effect on FOP reporter expression in LiCl-induced HEK293T cells incubated for 24 hrs by luciferase reporter gene assay; assay type: functional, cell-based; conditions: Homo sapiens
In short: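 HEK293T cells transiently transfected with Super 8x TOPFlash or 8x FOPFlash plus control Renilla reporter. Wnt signaling activated with LiCl or Wnt3A. Cells treated with DMSO or compound in DMSO. Luciferase activity read.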

[9] = tested on: LS174T; assay: Cytotoxicity against human LS174T cells assessed as reduction in cell viability by Vi-Cell XR cell viability analyzer-based assay; assay type: functional
In short: (§4)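 Colon cancer cells plated at 3.5×10^4 per well in 12-well plates. LS174T were in EMEM + 10% FBS; DLD-1 were in DMEM + 10% FBS. After 24 h, compound in DMSO added (DMSO control). Cell number and viability counted on a Vi-Cell XR analyzer. Triplicate wells.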

[10] = tested on: DLD-1; assay: Cytotoxicity against human DLD1 cells assessed as reduction in cell viability by Vi-Cell XR cell viability analyzer-based assay; assay type: functional; in short: as §4
[11] = species on record: Homo sapiens; assay: Inhibition of Wnt in human DLD1 cells assessed as reduction in Axin2 expression at 1 to 3 uM by Western blot analysis; assay type: cell-based
In short: (§5)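 Colorectal cancer cells (DLD-1, LS174T, SW620) treated with a compound dose series in DMSO. Lysates immunoblotted for Axin2, c-Myc and cyclin D1. At least three independent repeats.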

[12] = species on record: Homo sapiens; assay: Inhibition of Wnt in human SW620 cells assessed as reduction in Axin2 expression at 1 uM by Western blot analysis; assay type: cell-based; in short: as §5
[13] = tested on: LS174T; assay: Inhibition of Wnt in human LS174T cells assessed as reduction in Axin2 expression at 1 uM by Western blot analysis; assay type: cell-based; in short: as §5
[14] = species on record: Homo sapiens; assay: Inhibition of Wnt in human DLD1 cells assessed as reduction in c-Myc expression at 1 to 3 uM by Western blot analysis; assay type: cell-based; in short: as §5
[15] = species on record: Homo sapiens; assay: Inhibition of Wnt in human SW620 cells assessed as reduction in c-Myc expression at 1 uM by Western blot analysis; assay type: cell-based; in short: as §5
[16] = tested on: LS174T; assay: Inhibition of Wnt in human LS174T cells assessed as reduction in c-Myc expression at 1 uM by Western blot analysis; assay type: cell-based; in short: as §5
[17] = species on record: Homo sapiens; assay: Inhibition of Wnt in human DLD1 cells assessed as reduction in cyclin-D1 expression at 1 to 3 uM by Western blot analysis; assay type: cell-based; in short: as §5
[18] = species on record: Homo sapiens; assay: Inhibition of Wnt in human SW620 cells assessed as reduction in cyclin-D1 expression at 1 uM by Western blot analysis; assay type: cell-based; in short: as §5
[19] = tested on: LS174T; assay: Inhibition of Wnt in human LS174T cells assessed as reduction in cyclin-D1 expression at 1 uM by Western blot analysis; assay type: cell-based; in short: as §5
[20] = molecular target: T1, AMP-activated protein kinase, AMPK (Homo sapiens); assay: Activation of AMPK in human LS174T cells assessed as increase in AMPK phosphorylation at T172 residue at 3 uM by Western blot analysis; assay type: cell-based; in short: as §2
[21] = molecular target: T1, AMP-activated protein kinase, AMPK (Homo sapiens); assay: Activation of AMPK in human LS174T cells assessed as […] phosphorylation at S79 residue at 3 uM by Western blot analysis; assay type: cell-based; in short: as §2
[22] = tested on: HEK293; assay: Inhibition of LiCl-activated Wnt signaling in HEK293 cells at 3 uM in presence of AMPK inhibitor compound C by TOPFlash reporter gene assay; assay type: cell-based; conditions: Homo sapiens; in short: as §1
[23] = tested on: DLD-1; assay: Induction of mitochondrial dysfunction in human DLD1 cells assessed as reduction in mitochondrial ATP production at 3 uM by Seahorse XF real-time assay; conditions: Mitochondria
In short: (§6)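 About 3×10^4 cells seeded per well in XF96 plates. Next day medium switched to Seahorse XF medium with 25 mM glucose and 1 mM pyruvate. Compound given at 3 μM in DMSO; FCCP 1 μM as reference. Mitochondrial and glycolytic ATP production rates measured by XF Real-Time ATP Rate Assay.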

[24] = tested on: DLD-1; assay: Induction of mitochondrial dysfunction in human DLD1 cells assessed as increase in glycolytic ATP production at 3 uM by Seahorse XF real-time assay; conditions: Mitochondria; in short: as §6
[25] = tested on: LS174T; assay: Induction of mitochondrial dysfunction in human LS174T cells assessed as reduction in mitochondrial ATP production at 3 uM by Seahorse XF real-time assay; conditions: Mitochondria; in short: as §6
[26] = tested on: LS174T; assay: Induction of mitochondrial dysfunction in human LS174T cells assessed as increase in glycolytic ATP production at 3 uM by Seahorse XF real-time assay; conditions: Mitochondria; in short: as §6
[27] = tested on: DLD-1; assay: Induction of mitochondrial membrane potential disruption in human DLD1 cells at 3 uM measured after 2 hrs by TMRM staining based fluorescence microscopic analysis; conditions: Mitochondria
In short: (§7)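 Cells grown one day in 24-well plates: DLD-1 in DMEM + 10% serum, LS174T in RPMI1640 + 5% serum. Treated 2 h with compound in DMSO or DMSO, then stained with 100 nM TMRM for 15 min. Rinsed once with PBS and imaged by fluorescence microscopy at 568 nm.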

[28] = tested on: LS174T; assay: Induction of mitochondrial membrane potential disruption in human LS174T cells at 3 uM measured after 2 hrs by TMRM staining based fluorescence microscopic analysis; conditions: Mitochondria; in short: as §7
[29] = tested on: DLD-1; assay: Uncoupling of mitochondrial oxidative phosphorylation in human DLD1 cells at 3 uM in presence of oligomycin A by seahorse XFe96 analyser based assay; conditions: Mitochondria
In short: (§8)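 DLD-1 cells, about 3×10^4 per XF96 well, in XF medium with 25 mM glucose and 1 mM pyruvate. Mito stress sequence: oligomycin A 1 μM, then test compound 3 μM in DMSO in place of FCCP (FCCP 1 μM as control), then rotenone/antimycin A 1 μM each. Oxygen consumption rate recorded.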

[30] = tested on: DLD-1; assay: Uncoupling of mitochondrial oxidative phosphorylation in human DLD1 cells assessed as increase in oxygen consumption rate at 3 uM in presence of oligomycin A by seahorse XFe96 analyser based assay; conditions: Mitochondria; in short: as §8
[31] = tested on: LS174T; assay: Inhibition of LiCl-induced Wnt signaling in human LS174T cells assessed as reduction in beta-catenin accumulation; assay type: cell-based
[32] = tested on: HEK293; assay: Inhibition of LiCl-activated Wnt signaling in HEK293 cells by TOPFlash reporter gene assay; assay type: cell-based; conditions: Homo sapiens; in short: as §1
[33] = molecular target: T1, AMP-activated protein kinase, AMPK (Homo sapiens); assay: Activation of AMPK in human LS174T cells assessed as increase in AMPK phosphorylation at T172 residue by Western blot analysis; assay type: cell-based; in short: as §2
[34] = molecular target: T1, AMP-activated protein kinase, AMPK (Homo sapiens); assay: Activation of AMPK in human LS174T cells assessed as […] phosphorylation at S79 residue by Western blot analysis; assay type: cell-based; in short: as §2

Cc1cc([N+](=O)[O-])ccc1N(C)S(=O)(=O)c1cc(Cl)ccc1Cl
inhibition [1]: inactive
Activity [2]: inactive
Activity [3]: inactive
Activity [4]: inactive

C=C(C)[C@H]1Cc2c(ccc3c2O[C@@H]2COc4cc(OC)c(OC)cc4[C@@H]2C3=O)O1
inhibition [5]: Active

O=[N+]([O-])c1ccc(NS(=O)(=O)c2cc(Cl)ccc2Cl)c2ccccc12
inhibition [1]: Active
Activity [2]: Active
Activity [3]: Active
Activity [6]: Dose-dependent effect

O=C(Nc1nnc(C(F)(F)F)s1)NC(CC(F)(F)F)(C(F)(F)F)C(F)(F)F
inhibition [7]: inactive
Activity [8]: inactive
IC50 [9]: 800 nM
IC50 [10]: 960 nM
inhibition [11]: Active
inhibition [12]: Active
inhibition [13]: Active
inhibition [14]: Active
inhibition [15]: Active
inhibition [16]: Active
inhibition [17]: Active
inhibition [18]: Active
inhibition [19]: Active
Activity [20]: Active
Activity [21]: Active
inhibition [22]: Active
Activity [23]: Active
Activity [24]: Active
Activity [25]: Active
Activity [26]: Active
Activity [27]: Active
Activity [28]: Active
Activity [29]: Active
Activity [30]: Active
inhibition [31]: Active

O=C1[C@H](Cc2ccc(O)cc2)N2C(=O)CCN(C(=O)NCc3ccccc3)[C@H]2CN1Cc1cccc2ccccc12
inhibition [32]: Active
Activity [33]: inactive
Activity [34]: inactive

CC[C@@H]1/C=C/C=C/C[C@H](C)[C@@H](O)[C@](C)(O)C(=O)[C@H](C)[C@@H](O)[C@H](C)C(=O)[C@H](C)[C@@H](O)[C@H](C)/C=C/C(=O)O[C@H]2[C@@H](C)[C@@H](CC1)O[C@@]1(CC[C@@H](C)[C@@H](C[C@@H](C)O)O1)[C@@H]2C
inhibition [5]: Active
